NPY-Y1 PAM-ag: NPY-Y1 receptor potentiators or agonists, primary screen, cell-based. NPY-Y1 expressing cells, potentiator/agonist activation. activation, % at 3.6 µM. 0.37% of 220,000 active. AID 1304, 2008; in the data active means activation above about 33%, passing the limit was not always enough;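 further: cells stimulated with NPY at EC10 then isoproterenol at EC100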
Target sequence (P25929 whole entry, looked up): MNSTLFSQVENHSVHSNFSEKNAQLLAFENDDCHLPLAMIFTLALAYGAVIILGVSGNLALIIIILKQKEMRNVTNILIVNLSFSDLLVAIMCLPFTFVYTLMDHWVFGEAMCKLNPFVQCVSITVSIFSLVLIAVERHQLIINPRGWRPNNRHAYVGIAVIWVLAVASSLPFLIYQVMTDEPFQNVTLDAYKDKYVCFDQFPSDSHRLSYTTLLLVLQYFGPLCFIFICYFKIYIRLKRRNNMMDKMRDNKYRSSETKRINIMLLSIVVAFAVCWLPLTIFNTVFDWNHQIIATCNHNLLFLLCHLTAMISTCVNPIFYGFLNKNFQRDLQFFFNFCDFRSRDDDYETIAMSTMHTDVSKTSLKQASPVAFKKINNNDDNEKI
NPY Y2 blocker: NPY-Y2 receptor antagonists, primary screen, cell-based; Neuropeptide Y receptor type 2 (Homo sapiens), P49146; NPY-Y2 expressing cells, antagonist mode; inhibition, % at 2.7 µM; 0.99% of 140,000 active; in the data active means inhibition above about 17%
NPY Y1 blocker: NPY-Y1 receptor antagonists, primary screen, cell-based; HEK293-CNG Y1 cells, membrane potential fluorescence; NPY at EC95, then isoproterenol; 1% of 200,000 active; inhibition, % at 3.6 µM; Neuropeptide Y receptor type 1 (Homo sapiens), P25929;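 active means inhibition above the campaign mean inhibition of all tested compounds plus 3 SD, cut at about 20% in these data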
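Benchmarks – high control isoproterenol alone, low control NPY with isoproterenol · Material – HEK293 Y1/CNG channel cell line · Times – dye 3 h, compound 60 min room temperature, stimulation 45 min · Probe or stimulus – NPY (25 nM), isoproterenol (1 µM), Ro 20-1724 (25 µM) · Evaluation – % inhibition of NPY effect · Signal – fluorescence, membrane potential probe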
NPY-Y2 PAM-ag: NPY-Y2 potentiators or agonists, primary screen, cell-based; Neuropeptide Y receptor type 2 (Homo sapiens), P49146; cells expressing NPY-Y2, potentiator/agonist read-out; activation, % at 3.6 µM; 0.45% of 220,000 active; AID 1359, 2008; in the data active means activation above about 27%;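 further: cells stimulated with NPY near EC25 plus isoproterenol at EC100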
EP2 modulator: EP2 receptor modulators, cAMP readout, primary screen, cell-based, HTRF cAMP, PGE2 stimulation; Prostaglandin E2 receptor EP2 subtype (Homo sapiens), P43116; EP2-expressing cells, cAMP HTRF FRET, PGE2 co-stimulation; induction, % at 25 µM; 0.83% of 260,000 active; AID 940, 2007;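 active means compounds whose cAMP rise, as percent of the full-agonist control response, exceeds 60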;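 further: rat C6 glioma line stably carrying human EP2 under a CMV promoter; the protocol text gives 20 µM as final concentration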
EP2 antag: human EP2 receptor antagonists, primary screen, TR-FRET cAMP, C6 glioma cells; Prostaglandin E2 receptor EP2 subtype (Homo sapiens), P43116; C6 glioma cells expressing human EP2; cells stimulated with saturating PGE2; inhibition, % at 25 µM; 0.52% of 260,000 active; AID 1422, 2008;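 active means percent inhibition above 40 after rounding to a whole number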;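 further: rat C6 glioma host cells with rolipram phosphodiesterase inhibitor present; the protocol text gives 20 µM as final concentration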
A number is an active result; . = inactive; / = no result given; ! = repeats disagree. Shown are actives, neighbours in structure and some others; about 2.8% of the full set was active somewhere.

SMILES	NPY-Y1 PAM-ag	NPY Y2 blocker	NPY Y1 blocker	NPY-Y2 PAM-ag	EP2 modulator	EP2 antag
CCCc1cc(C(=O)OC)c(NC(=O)OCC)s1	.	.	.	.	63.4	.
CC(C)CC(NC(=O)Cc1cccs1)c1nc2cccnc2n1C (centres undefined)	/	/	/	/	.	/
Cc1nn(C(C)C)c(C)c1CN1CCC(O)(c2ccc3c(c2)OCO3)CC1	/	/	/	/	.	.
CCOC(=O)CSc1nc2c(c(=O)n(C)c(=O)n2C)n1Cc1cccc(C)c1	/	/	/	/	.	.
C(=N\Nc1nc(-c2ccccn2)nc2ccccc12)/c1ccccc1	.	/	/	.	68.7	.
CCc1nnc(SCC(=O)N2c3ccc(F)cc3CCC2C)n1C (centres undefined)	/	/	/	/	.	.
Cc1nn(C(C)(C)C)c(OC(=O)c2ccc3c(c2)OCO3)c1S(=O)(=O)c1ccccc1	.	.	.	.	.	.
COc1cc(/C=C\c2[nH]c(=O)[nH]c(=O)c2[N+](=O)[O-])cc(OC)c1	/	/	/	/	.	.
COc1ccc(NC(=S)Nc2cccc3cnccc23)cc1	.	.	.	.	.	.
C=CCn1c(N(C)Cc2ccccc2)nc2c1c(=O)n(C)c(=O)n2C	/	/	/	/	.	.
COc1ccc2cc1Oc1ccc(cc1)C[C@H]1c3c(cc(OC)c4c3Oc3cc5c(cc3O4)CCN[C@H]5C2)CCN1C	/	/	/	/	.	47
C=CCc1cc(CN2CCC(C(=O)c3cccnc3)CC2)cc(OC)c1OC	/	/	/	/	72	.
CC(CCc1ccccc1)NC(=O)c1ncoc1-c1cccc(F)c1 (centres undefined)	/	/	/	/	.	.
Cn1cnnc1SCC(=O)Nc1ccc(Cl)cn1	74	/	.	71	.	.
Cc1cccnc1NC1CCCCC1	.	/	.	.	.	.
CCOC(=O)c1ccc(NC(=O)CSc2nccc(=O)[nH]2)cc1	/	/	/	/	.	.
CC(C)(C)C1CCc2onc(C(=O)Nc3cccc(O)c3)c2C1 (centres undefined)	.	.	.	.	.	.
CSc1nc(Cc2ccccc2)nc2ccccc12	.	/	.	.	62.1	.
Cc1c(Cl)cccc1NC(=S)N1CCN(Cc2ccc3c(c2)OCO3)CC1	53	.	.	33	.	.
CCOC(=O)c1sc2ncn(CC(=O)Nc3ccc(F)cc3)c(=O)c2c1C	/	/	/	/	.	.
Cc1ccc(C(C(=O)NC2CCCCC2)N(Cc2ccco2)C(=O)Cc2cccs2)cc1 (centres undefined)	/	/	/	/	62	.
COC(=O)C1=NN(c2ccccc2)C2(S1)S/C(=C\c1ccccc1)C(=O)N2c1ccccc1 (centres undefined)	.	.	.	.	.	.
O=C(NCCCCNC(=O)c1ccncc1)c1ccncc1	/	/	/	/	.	.
Cc1cc(C)nc(/N=c2/ssnc2Cl)c1	.	.	.	.	.	.
COC(=O)c1ccc(NC(=O)C(=O)N2CCN(C(=S)NCC3CCCO3)CC2)cc1 (centres undefined)	/	/	/	/	.	.
SMILES	NPY-Y1 PAM-ag	NPY Y2 blocker	NPY Y1 blocker	NPY-Y2 PAM-ag	EP2 modulator	EP2 antag
CCCN(CC(=O)Nc1c(C)cccc1CC)C(=O)SCC	.	18	.	.	.	.
COc1ccc(CNC(=O)CN2CCC(c3ccc4c(c3)OCO4)CC2)cc1	/	/	/	/	.	.
COc1ccc(CNC(=O)COC(=O)CCc2nc3ccccc3c(=O)[nH]2)cc1	.	/	.	.	.	.
COc1ccc2[nH]c3c(=S)nc[nH]c3c2c1	.	/	.	.	62.0	.
COc1ccc(CCNC(=O)COc2ccc3c(C)cc(=O)oc3c2)cc1OC	/	/	/	/	.	.
Fc1cccc(Oc2nc3ccccc3n3cccc23)c1	.	.	.	.	61.5	.
Fc1ccc2[nH]c3c(N4CCN(c5ccccc5)CC4)ncnc3c2c1	.	.	.	.	.	88
Cc1cnc(C(=O)N2CCC(n3nnc4ccccc4c3=O)CC2)cn1	/	/	/	/	.	.
CCOC(=O)C1=C(N)N2C(=O)C(C)SC2=C(C(=O)OCC)C1c1ccccc1 (centres undefined)	.	.	.	.	62	.
CN1CCc2ccccc2[C@H]1Cc1ccccc1NC(=O)c1sc2ccccc2c1Cl	/	/	/	/	.	42
